How the values were obtained:
[1] = biological target: Bromodomain-containing protein 4 (Homo sapiens, UniProt O60885); experiment: Inhibition of BRD4(1) (unknown origin) incubated for 4 hrs by (+)-JQ1 fluorescent ligand based fluorescence anisotrophy
HT-29 = experiment: Growth inhibition of human HT-29 cells after 72 hrs by SRB assay; type: functional, cell-based; details: HT-29, 72 h
Procedure, shortened: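 HT-29 cells are grown in McCoy's 5A with 10% FBS at 37 °C, 5% CO2. DMSO stocks (0.01 mol/L) are diluted in normal saline just before use. Cells are treated in triplicate with gradient concentrations for 72 h at 37 °C.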

[2] = Growth inhibition of human MM1S cells after 72 hrs by CellTiter-Glo luminescent cell viability assay; details: MM1.S
MV4-11 = experiment: Growth inhibition of human MV4-11 cells after 72 hrs by CellTiter-Glo luminescent cell viability assay; details: MV4-11, 72 h
CYP3A4 [3] = biological target: T1, CYP3A4 (Homo sapiens, UniProt P08684); experiment: Inhibition of CYP3A4 in human liver microsomes at 10 uM using midazolam substrate preincubated for 5 mins before NADPH addition and measured after 20 mins post NADPH addition; type: ADME; details: probe midazolam
T1 sequence (P08684 whole entry): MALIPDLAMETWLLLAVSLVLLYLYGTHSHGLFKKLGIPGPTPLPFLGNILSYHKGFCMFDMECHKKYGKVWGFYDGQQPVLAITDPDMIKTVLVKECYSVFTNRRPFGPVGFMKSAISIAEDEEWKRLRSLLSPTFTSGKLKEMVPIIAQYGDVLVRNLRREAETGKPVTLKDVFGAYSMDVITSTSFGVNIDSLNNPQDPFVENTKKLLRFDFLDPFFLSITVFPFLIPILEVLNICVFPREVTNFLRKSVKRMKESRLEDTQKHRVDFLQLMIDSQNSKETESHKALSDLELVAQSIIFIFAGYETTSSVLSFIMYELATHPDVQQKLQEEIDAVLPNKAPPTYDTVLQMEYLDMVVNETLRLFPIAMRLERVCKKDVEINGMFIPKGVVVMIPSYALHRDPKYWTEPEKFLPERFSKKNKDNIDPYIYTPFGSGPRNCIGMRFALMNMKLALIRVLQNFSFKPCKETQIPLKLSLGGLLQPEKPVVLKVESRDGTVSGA
Procedure, shortened: (§1)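 Human liver microsomes 0.2 mg/mL, 1 mmol NADPH, 100 mmol phosphate pH 7.4, probe cocktail (10 μM midazolam, 100 μM testosterone, 10 μM dextromethorphan, 20 μM diclofenac, 100 μM phenacetin, 100 μM mephenytoin), test compound 10 μM or PBS; organic solvent <1%. 5 min preincubation at 37 °C, NADPH-generating system start, 20 min reaction; inhibition from metabolite formation relative to PBS.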

CYP3A4 [4] = biological target: T1, CYP3A4; experiment: Inhibition of CYP3A4 in human liver microsomes at 10 uM preincubated for 5 mins before NADPH addition and measured after 20 mins post NADPH addition; type: ADME
CYP2D6 = CYP2D6 (Homo sapiens, UniProt P10635); experiment: Inhibition of CYP2D6 in human liver microsomes at 10 uM using dextromethorphan substrate preincubated for 5 mins before NADPH addition and measured after 20 mins post NADPH addition; type: ADME; details: liver microsomes, probe dextromethorphan; procedure, shortened: as §1
Sequence of CYP2D6 (P10635 whole entry): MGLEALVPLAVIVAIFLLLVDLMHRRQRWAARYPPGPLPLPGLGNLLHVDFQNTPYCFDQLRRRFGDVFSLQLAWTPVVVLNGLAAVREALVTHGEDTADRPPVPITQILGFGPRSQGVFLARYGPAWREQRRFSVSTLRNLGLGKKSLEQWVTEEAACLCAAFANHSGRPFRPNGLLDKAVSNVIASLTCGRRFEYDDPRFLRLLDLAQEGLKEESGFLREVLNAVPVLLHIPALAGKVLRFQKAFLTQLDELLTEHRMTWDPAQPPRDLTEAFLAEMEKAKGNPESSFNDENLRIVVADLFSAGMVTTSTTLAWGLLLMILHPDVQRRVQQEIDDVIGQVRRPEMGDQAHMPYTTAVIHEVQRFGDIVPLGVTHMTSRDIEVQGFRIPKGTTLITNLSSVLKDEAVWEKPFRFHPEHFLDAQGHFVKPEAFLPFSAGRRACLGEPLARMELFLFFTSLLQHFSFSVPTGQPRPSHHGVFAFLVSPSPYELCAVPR

CYP2C9 = CYP2C9 (Homo sapiens, UniProt P11712); experiment: Inhibition of CYP2C9 in human liver microsomes at 10 uM using diclofenac substrate preincubated for 5 mins before NADPH addition and measured after 20 mins post NADPH addition; type: ADME; details: liver microsomes, probe diclofenac; procedure, shortened: as §1
Sequence of CYP2C9 (P11712 whole entry): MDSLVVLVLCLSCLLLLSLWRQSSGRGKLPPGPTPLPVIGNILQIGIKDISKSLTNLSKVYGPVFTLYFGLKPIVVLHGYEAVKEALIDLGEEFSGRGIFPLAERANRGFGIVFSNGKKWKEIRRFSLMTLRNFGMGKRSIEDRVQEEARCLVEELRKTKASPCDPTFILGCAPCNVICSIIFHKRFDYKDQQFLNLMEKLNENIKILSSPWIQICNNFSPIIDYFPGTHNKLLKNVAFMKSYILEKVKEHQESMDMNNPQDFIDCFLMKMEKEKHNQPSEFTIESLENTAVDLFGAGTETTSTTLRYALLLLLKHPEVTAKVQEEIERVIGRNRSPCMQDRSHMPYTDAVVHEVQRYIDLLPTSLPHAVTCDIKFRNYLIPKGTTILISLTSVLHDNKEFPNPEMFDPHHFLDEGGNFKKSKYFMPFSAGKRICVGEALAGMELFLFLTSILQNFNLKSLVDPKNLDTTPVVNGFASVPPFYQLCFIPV

CYP1A2 = biological target: T2, CYP1A2 (Homo sapiens, UniProt P05177); experiment: Inhibition of CYP1A2 in human liver microsomes at 10 uM using phenacetin substrate preincubated for 5 mins before NADPH addition and measured after 20 mins post NADPH addition; type: ADME; details: probe phenacetin; procedure, shortened: as §1
T2 sequence (P05177 whole entry): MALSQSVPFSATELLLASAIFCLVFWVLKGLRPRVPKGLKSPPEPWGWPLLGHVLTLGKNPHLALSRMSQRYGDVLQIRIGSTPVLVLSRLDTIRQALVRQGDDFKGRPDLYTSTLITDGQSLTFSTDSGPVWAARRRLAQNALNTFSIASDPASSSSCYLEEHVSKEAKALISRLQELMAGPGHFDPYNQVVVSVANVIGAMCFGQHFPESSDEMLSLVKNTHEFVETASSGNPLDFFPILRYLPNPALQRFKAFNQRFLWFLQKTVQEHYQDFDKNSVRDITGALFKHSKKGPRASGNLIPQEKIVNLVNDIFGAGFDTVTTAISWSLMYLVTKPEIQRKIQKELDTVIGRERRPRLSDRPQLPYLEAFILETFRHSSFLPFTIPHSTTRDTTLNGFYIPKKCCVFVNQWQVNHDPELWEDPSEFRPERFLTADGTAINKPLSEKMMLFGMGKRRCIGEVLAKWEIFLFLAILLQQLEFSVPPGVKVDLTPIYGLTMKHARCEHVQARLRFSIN

CYP2C19 = CYP2C19 (Homo sapiens, UniProt P33261); experiment: Inhibition of CYP2C19 in human liver microsomes at 10 uM using mephenytoin substrate preincubated for 5 mins before NADPH addition and measured after 20 mins post NADPH addition; type: ADME; details: probe mephenytoin; procedure, shortened: as §1
Sequence of CYP2C19 (P33261 whole entry): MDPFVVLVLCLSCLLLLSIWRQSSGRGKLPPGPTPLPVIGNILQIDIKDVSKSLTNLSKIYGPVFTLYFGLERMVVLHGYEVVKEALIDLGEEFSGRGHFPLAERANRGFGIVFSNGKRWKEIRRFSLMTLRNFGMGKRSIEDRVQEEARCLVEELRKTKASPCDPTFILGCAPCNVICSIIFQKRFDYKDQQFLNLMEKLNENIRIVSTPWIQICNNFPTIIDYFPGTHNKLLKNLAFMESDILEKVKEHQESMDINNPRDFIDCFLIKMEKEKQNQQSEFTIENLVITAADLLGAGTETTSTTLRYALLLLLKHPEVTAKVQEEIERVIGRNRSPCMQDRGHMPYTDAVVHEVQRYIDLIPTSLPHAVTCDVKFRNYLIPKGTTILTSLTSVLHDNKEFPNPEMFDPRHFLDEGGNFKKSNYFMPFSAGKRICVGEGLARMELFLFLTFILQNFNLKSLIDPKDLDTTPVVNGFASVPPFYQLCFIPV

Cytochrome P450 3A4 = Cytochrome P450 3A4 (Homo sapiens, UniProt P08684); experiment: Time dependent inhibition of CYP3A4 in human liver microsomes at 10 uM using midazolam substrate preincubated for 5 mins before NADPH addition and measured after 20 mins post NADPH addition; type: ADME
Sequence of Cytochrome P450 3A4 (P08684 whole entry): as the sequence (P08684 whole entry) above

Cytochrome P450 2D6 = Cytochrome P450 2D6 (Homo sapiens, UniProt P10635); experiment: Time dependent inhibition of CYP2D6 in human liver microsomes at 10 uM using dextromethorphan substrate preincubated for 5 mins before NADPH addition and measured after 20 mins post NADPH addition; type: ADME
Sequence of Cytochrome P450 2D6 (P10635 whole entry): as the sequence (P10635 whole entry) above

Cytochrome P450 2C9 = Cytochrome P450 2C9 (Homo sapiens, UniProt P11712); experiment: Time dependent inhibition of CYP2C9 in human liver microsomes at 10 uM using diclofenac substrate preincubated for 5 mins before NADPH addition and measured after 20 mins post NADPH addition; type: ADME
Sequence of Cytochrome P450 2C9 (P11712 whole entry): as the sequence (P11712 whole entry) above

Cytochrome P450 1A2 = biological target: T3, Cytochrome P450 1A2 (Homo sapiens, UniProt P05177); experiment: Time dependent inhibition of CYP1A2 in human liver microsomes at 10 uM using phenacetin substrate preincubated for 5 mins before NADPH addition and measured after 20 mins post NADPH addition; type: ADME
T3 sequence (P05177 whole entry): T2 sequence (P05177 whole entry)

Cytochrome P450 2C19 = Cytochrome P450 2C19 (Homo sapiens, UniProt P33261); experiment: Time dependent inhibition of CYP2C19 in human liver microsomes at 10 uM using mephenytoin substrate preincubated for 5 mins before NADPH addition and measured after 20 mins post NADPH addition; type: ADME
Sequence of Cytochrome P450 2C19 (P33261 whole entry): as the sequence (P33261 whole entry) above

| SMILES | IC50 [1] [µM] | IC50 (HT-29) [µM] | IC50 [2] [µM] | IC50 (MV4-11) [µM] | other results |
| --- | --- | --- | --- | --- | --- |
| Cc1c(NC(=O)c2cccs2)cc(-c2csc(=O)[nH]2)cc1S(=O)(=O)NC1CCCC1 | 0.79 | 20.1 | 4.09 | 0.602 |  |
| Nc1ccc(NS(=O)(=O)c2cccc(-c3csc(=O)[nH]3)c2)cc1 | 8.33 |  |  |  |  |
| O=c1[nH]c(-c2ccc(Cl)c(S(=O)(=O)NC3CCCC3)c2)cs1 | 0.25 | 23.7 | 3.37 | 0.341 |  |
| COCC(=O)Nc1ccc(-c2csc(=O)[nH]2)cc1S(=O)(=O)NC1CCCC1 | 0.4 | 24.6 | 2.31 | 0.681 |  |
| COc1cc2c(cc1-c1c(C)noc1C)ncc1[nH]c(=O)n([C@H](C)c3ccccn3)c12 |  | 0.945 | 0.299 | 0.119 | inhibition at 20 min, 10 µM (CYP3A4 [3]): 21%; inhibition at 20 min, 10 µM (CYP3A4 [4]): 22%; inhibition at 20 min, 10 µM (CYP2D6): 18%; inhibition at 20 min, 10 µM (CYP2C9): 33%; inhibition at 20 min, 10 µM (CYP1A2): 18%; inhibition at 20 min, 10 µM (CYP2C19): 19%; TDI (Cytochrome P450 3A4): Not Active; TDI (Cytochrome P450 2D6): Not Active; TDI (Cytochrome P450 2C9): Not Active; TDI (Cytochrome P450 1A2): Not Active; TDI (Cytochrome P450 2C19): Not Active |
| O=c1[nH]c(-c2cc(Br)cc(S(=O)(=O)NC3CCCC3)c2)cs1 | 0.3 | 57.1 |  |  |  |

Now from value to compound, other results behind:

| IC50 [1] [µM] | IC50 (HT-29) [µM] | IC50 [2] [µM] | IC50 (MV4-11) [µM] | SMILES | other results |
| --- | --- | --- | --- | --- | --- |
| 5.82 |  |  |  | O=c1[nH]c(-c2cccc(S(=O)(=O)NC3CCOC3)c2)cs1 (stereo not given) |  |
| > 10 |  |  |  | O=c1[nH]c(-c2cccc(S(=O)(=O)NCCc3cccs3)c2)cs1 |  |
| 1.4 |  |  |  | O=c1[nH]c(-c2cccc(S(=O)(=O)NC3CCCC3)c2)cs1 |  |
| > 10 |  |  |  | COc1ccc(NS(=O)(=O)c2cccc(-c3csc(=O)[nH]3)c2)cc1 |  |
| 2.26 |  |  |  | O=c1[nH]c(-c2cccc(S(=O)(=O)NC3CC3)c2)cs1 |  |
| > 100 |  |  |  | O=c1[nH]c(-c2ccccc2F)cs1 |  |

Reference: ChEMBL document CHEMBL3407418, “Fragment-based drug discovery of 2-thiazolidinones as BRD4 inhibitors: 2. Structure-based optimization” (J Med Chem, 2015)
